Numbering of substitutions follows the chain as printed.
Key:
Conditions in all cases: stereoisomer not certain
O5AN1 = tested on: T1, O5AN1
T1 sequence (whole entry): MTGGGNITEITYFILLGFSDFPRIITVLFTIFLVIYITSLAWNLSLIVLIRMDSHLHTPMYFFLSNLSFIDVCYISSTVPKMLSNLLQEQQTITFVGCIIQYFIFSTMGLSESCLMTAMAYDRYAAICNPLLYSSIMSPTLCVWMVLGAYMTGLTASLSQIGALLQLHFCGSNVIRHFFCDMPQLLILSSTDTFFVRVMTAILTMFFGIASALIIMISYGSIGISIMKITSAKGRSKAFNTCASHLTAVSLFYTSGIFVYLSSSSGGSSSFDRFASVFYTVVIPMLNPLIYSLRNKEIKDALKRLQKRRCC
Outline: (§1)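 Assay methods differ from source to source, frequently being transient luciferase assays in mammalian cell lines. For each receptor–molecule pair, the label responsive (active) applies when the original authors judged the measured signal statistically different from baseline, and non-responsive (inactive) applies otherwise.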

O5AP2 A105T = tested on: T2, O5AP2 A105T
T2 sequence (whole entry): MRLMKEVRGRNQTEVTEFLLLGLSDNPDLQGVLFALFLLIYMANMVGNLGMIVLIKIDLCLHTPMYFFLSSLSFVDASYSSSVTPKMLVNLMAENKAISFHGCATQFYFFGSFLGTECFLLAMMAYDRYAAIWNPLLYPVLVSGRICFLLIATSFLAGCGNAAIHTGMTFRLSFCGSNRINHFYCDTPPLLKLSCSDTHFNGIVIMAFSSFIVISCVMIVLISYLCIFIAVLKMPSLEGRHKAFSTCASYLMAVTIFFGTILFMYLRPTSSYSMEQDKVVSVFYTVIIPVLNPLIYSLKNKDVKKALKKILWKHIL
Outline: as §1

O5AU1 = tested on: T3, O5AU1
T3 sequence (whole entry): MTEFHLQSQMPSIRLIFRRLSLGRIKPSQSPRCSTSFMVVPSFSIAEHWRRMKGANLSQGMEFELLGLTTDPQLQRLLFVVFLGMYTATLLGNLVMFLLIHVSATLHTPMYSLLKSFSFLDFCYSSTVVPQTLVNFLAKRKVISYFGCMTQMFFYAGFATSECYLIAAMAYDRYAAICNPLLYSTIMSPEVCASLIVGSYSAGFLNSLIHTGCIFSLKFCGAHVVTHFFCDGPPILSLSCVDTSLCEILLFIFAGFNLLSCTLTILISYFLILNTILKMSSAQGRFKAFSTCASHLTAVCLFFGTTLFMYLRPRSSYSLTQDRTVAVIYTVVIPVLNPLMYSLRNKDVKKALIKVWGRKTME
Outline: as §1

O5H14 = tested on: T4, O5H14
T4 sequence (whole entry): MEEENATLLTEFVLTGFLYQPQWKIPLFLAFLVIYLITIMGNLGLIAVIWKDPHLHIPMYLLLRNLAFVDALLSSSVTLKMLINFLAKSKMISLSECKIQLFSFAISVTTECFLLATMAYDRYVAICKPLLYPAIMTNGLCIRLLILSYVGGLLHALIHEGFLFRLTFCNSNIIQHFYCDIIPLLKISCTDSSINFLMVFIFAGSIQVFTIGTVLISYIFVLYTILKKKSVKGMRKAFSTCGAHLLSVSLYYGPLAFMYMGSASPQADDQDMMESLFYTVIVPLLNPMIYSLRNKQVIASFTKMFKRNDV
Outline: as §1

O5H15 V108I S148T T167S = tested on: T5, O5H15 V108I S148T T167S
T5 sequence (whole entry): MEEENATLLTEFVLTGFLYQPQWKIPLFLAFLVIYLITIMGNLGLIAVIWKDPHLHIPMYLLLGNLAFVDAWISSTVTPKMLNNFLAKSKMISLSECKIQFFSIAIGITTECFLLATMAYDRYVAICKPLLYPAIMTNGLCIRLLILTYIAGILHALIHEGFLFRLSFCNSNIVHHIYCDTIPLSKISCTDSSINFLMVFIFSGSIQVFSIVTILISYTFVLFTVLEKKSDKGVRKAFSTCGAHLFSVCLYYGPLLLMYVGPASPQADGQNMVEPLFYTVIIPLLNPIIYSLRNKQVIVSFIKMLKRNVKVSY
Outline: as §1

O6C65 T222A = tested on: T6, O6C65 T222A
T6 sequence (whole entry): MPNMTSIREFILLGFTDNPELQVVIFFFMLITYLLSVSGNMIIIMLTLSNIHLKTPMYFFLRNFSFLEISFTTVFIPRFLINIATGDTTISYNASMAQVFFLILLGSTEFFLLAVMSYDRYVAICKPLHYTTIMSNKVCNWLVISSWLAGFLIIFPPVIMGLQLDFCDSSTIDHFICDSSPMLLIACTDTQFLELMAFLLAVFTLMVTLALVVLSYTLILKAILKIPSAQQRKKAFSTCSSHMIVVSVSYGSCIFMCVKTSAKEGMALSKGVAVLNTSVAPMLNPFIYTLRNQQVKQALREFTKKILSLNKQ
Outline: as §1

O6C70 L181P = tested on: T7, O6C70 L181P
T7 sequence (whole entry): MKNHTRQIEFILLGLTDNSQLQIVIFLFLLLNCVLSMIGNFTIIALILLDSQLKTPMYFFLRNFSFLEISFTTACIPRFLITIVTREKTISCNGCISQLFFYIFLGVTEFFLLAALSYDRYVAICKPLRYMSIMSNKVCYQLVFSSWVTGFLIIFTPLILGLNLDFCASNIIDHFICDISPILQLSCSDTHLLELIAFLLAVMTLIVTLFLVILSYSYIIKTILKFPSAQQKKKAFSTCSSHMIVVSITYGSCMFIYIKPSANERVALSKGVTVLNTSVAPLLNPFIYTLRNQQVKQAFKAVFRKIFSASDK
Outline: as §1

O7E24 S193F P242S = tested on: T8, O7E24 S193F P242S
T8 sequence (whole entry): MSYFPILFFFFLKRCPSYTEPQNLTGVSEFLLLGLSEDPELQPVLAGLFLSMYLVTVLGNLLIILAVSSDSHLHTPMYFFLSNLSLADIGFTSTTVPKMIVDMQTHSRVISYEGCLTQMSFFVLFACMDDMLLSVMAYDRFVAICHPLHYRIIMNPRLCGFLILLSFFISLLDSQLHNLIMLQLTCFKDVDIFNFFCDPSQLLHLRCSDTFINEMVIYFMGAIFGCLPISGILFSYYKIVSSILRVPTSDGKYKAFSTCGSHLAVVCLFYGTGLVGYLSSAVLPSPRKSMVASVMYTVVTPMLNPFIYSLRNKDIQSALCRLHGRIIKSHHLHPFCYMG
Outline: as §1

O7E24 = tested on: T9, O7E24
T9 sequence (whole entry): T8 sequence (whole entry) with F193S
Outline: as §1

OR10A2 (Homo sapiens) = biological target: T10, OR10A2 (Homo sapiens) (UniProt Q9H208)
T10 sequence (whole entry): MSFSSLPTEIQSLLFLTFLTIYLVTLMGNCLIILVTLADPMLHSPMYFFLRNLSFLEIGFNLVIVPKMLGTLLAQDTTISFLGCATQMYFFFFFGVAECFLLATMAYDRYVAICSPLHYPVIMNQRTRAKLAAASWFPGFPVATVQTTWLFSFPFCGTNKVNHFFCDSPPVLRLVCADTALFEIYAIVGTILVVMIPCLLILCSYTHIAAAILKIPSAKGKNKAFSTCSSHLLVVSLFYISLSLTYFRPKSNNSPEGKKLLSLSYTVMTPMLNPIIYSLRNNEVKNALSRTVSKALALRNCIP
Outline: as §1

OR10A3 (Homo sapiens) = biological target: T11, OR10A3 (Homo sapiens) (UniProt P58181)
T11 sequence (whole entry): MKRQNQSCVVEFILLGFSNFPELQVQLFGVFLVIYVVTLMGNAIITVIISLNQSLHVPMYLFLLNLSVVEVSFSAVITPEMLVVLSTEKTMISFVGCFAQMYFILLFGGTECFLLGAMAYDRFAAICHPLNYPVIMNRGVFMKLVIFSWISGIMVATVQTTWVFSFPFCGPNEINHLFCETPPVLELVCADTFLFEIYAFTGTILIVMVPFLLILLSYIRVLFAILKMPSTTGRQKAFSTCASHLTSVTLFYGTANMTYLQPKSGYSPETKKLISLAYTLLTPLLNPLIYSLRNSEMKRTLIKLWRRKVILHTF
Outline: as §1

OR10A4 (Homo sapiens) = biological target: T12, OR10A4 (Homo sapiens) (UniProt Q9H209)
T12 sequence (whole entry): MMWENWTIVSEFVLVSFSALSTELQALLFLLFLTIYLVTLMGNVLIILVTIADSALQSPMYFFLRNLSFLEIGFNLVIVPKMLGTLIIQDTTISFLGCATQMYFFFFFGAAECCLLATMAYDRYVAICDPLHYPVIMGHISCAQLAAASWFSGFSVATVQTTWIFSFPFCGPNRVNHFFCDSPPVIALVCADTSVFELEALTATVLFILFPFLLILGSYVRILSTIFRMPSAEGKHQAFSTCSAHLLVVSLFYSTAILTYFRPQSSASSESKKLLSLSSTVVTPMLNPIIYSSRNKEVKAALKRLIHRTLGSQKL
Outline: as §1

OR10A5 (Homo sapiens) = biological target: T13, OR10A5 (Homo sapiens) (UniProt Q9H207)
T13 sequence (whole entry): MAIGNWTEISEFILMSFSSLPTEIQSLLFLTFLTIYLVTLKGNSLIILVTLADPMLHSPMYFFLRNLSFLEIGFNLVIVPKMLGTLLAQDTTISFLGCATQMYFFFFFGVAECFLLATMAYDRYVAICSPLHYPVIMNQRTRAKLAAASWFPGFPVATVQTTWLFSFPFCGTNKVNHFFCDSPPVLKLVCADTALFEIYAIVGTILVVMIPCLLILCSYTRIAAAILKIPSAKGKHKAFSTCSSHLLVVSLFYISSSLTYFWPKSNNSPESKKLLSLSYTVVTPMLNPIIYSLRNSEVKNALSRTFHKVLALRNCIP
Outline: as §1

OR10A6 (Homo sapiens) = biological target: T14, OR10A6 (Homo sapiens) (UniProt Q8NH74)
T14 sequence (whole entry): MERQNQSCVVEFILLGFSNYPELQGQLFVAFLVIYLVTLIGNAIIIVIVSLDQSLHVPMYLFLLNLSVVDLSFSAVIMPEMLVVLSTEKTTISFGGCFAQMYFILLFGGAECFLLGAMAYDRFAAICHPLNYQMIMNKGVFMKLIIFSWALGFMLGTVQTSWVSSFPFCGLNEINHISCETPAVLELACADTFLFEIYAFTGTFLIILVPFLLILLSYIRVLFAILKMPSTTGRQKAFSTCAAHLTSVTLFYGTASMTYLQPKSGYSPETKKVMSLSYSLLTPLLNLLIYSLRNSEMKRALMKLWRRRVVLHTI
Outline: as §1

OR10A7 (Homo sapiens) = biological target: T15, OR10A7 (Homo sapiens) (UniProt Q8NGE5)
T15 sequence (whole entry): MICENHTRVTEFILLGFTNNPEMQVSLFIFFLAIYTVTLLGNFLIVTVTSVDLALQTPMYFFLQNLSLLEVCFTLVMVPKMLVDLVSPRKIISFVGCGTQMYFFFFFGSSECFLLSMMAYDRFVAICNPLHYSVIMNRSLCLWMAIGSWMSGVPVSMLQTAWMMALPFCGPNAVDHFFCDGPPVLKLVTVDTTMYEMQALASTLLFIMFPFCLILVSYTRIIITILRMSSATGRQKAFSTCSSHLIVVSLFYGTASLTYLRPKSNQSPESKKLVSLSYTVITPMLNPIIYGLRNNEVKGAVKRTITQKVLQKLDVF
Outline: as §1

OR10AD1 (Homo sapiens) = biological target: T16, OR10AD1 (Homo sapiens) (UniProt Q8NGE0)
T16 sequence (whole entry): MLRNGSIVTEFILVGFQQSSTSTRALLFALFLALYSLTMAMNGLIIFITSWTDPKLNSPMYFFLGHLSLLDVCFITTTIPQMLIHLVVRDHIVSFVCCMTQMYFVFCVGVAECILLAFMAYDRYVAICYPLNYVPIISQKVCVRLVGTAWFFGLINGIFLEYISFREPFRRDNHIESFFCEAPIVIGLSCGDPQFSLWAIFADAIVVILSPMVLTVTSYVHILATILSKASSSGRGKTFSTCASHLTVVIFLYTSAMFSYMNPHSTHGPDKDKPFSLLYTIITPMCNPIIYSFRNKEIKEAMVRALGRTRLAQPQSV
Outline: as §1

OR10AG1 (Homo sapiens) = biological target: T17, OR10AG1 (Homo sapiens) (UniProt Q8NH19)
T17 sequence (whole entry): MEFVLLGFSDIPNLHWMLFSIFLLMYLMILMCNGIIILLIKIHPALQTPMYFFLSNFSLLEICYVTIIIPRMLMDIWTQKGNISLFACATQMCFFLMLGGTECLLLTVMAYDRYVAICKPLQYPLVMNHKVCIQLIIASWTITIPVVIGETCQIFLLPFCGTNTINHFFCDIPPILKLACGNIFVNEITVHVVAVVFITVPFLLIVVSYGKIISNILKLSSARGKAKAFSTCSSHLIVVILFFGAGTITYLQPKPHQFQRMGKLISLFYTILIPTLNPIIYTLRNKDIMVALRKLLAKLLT
Outline: as §1

OR10C1 (Homo sapiens) = biological target: T18, OR10C1 (Homo sapiens) (UniProt Q96KK4)
T18 sequence (whole entry): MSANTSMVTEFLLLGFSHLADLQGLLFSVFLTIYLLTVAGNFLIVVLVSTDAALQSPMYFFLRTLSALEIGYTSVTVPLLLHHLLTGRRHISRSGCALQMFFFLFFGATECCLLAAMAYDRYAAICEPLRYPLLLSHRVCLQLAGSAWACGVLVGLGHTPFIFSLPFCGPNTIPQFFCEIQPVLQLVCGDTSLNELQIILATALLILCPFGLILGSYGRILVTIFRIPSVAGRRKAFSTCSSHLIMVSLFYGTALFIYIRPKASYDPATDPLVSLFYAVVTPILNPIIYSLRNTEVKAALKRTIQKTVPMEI
Outline: as §1

OR10D3 (Homo sapiens) = biological target: T19, OR10D3 (Homo sapiens) (UniProt Q8NH80)
T19 sequence (whole entry): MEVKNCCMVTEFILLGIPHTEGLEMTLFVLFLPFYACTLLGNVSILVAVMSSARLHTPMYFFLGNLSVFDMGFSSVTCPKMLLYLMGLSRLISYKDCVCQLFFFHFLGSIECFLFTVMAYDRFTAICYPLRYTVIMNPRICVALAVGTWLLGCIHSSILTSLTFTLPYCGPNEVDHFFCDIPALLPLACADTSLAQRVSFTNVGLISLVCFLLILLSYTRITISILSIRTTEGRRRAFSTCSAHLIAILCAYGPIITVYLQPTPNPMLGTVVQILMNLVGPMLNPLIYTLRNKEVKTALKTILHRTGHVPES
Outline: as §1

Measured: odorant receptor agonist call

O=C1C=CCCCCCCCCCCCCO1
inactive: O5AN1

CC1=C(O)C(=O)OC1C (centres undefined)
inactive: O5AP2 A105T | O5AU1 | O5H14 | O5H15 V108I S148T T167S | O6C65 T222A | O6C70 L181P | O7E24 S193F P242S | O7E24 | OR10A2 (Homo sapiens) | OR10A3 (Homo sapiens) | OR10A4 (Homo sapiens) | OR10A5 (Homo sapiens) | OR10A6 (Homo sapiens) | OR10A7 (Homo sapiens) | OR10AD1 (Homo sapiens) | OR10AG1 (Homo sapiens) | OR10C1 (Homo sapiens) | OR10D3 (Homo sapiens)
